Assay results published in ChEMBL document CHEMBL1156809, “Synthesis and anticonvulsant activities of (R)-N-(4'-substituted)benzyl 2-acetamido-3-methoxypropionamides” (J Med Chem, 2010).
The source made the active and inactive calls. The calls are words filed in the database; no cut-off is given here.

Columns and labels:
[1] = Behavioral toxicity in po dosed albino Sprague-Dawley rat; type: organism-based; conditions: in vivo
How it was run: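 Behavioral toxicity was recorded as observed effects in rats after oral administration, within the NINDS ASP screen.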

[2] = Neurological toxicity in ip dosed albino CF1 mouse assessed as neurological impairment by rotarod test; type: organism-based; conditions: in vivo
How it was run: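 Neurological impairment was measured with the rotorod test in mice dosed intraperitoneally. The median dose (TD50, mg/kg) was determined only for compounds with significant MES activity.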

[3] = test system: Mus musculus; assay: Anticonvulsant activity against subcutaneous metrazole-induced seizures in albino CF1 mouse at 300 mg/kg, ip after 4 hrs; type: functional, organism-based; design: dose 300 mg/kg
How it was run: (§1)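 Subcutaneous Metrazol seizure test under the NINDS ASP, using ip dosing to mice, typically at 300 mg/kg. Protection was assessed at 0.5 and 4 h.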

[4] = test system: Rattus norvegicus; assay: Anticonvulsant activity against subcutaneous metrazole-induced seizures in albino Sprague-Dawley rat at 300 mg/kg, ip after 4 hrs; type: functional, organism-based; design: dose 300 mg/kg
[5] = test system: Mus musculus; assay: Anticonvulsant activity in ip dosed albino CF1 mouse seizure model assessed as protection against hind limb extension by MES test; type: functional; conditions: albino CF1, Hindlimb
How it was run: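 Maximal electroshock seizure test run by the NINDS ASP (Stables and Kupferberg procedures). Compounds were given intraperitoneally to mice, and the ED50 for seizure protection is reported in mg/kg.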

[6] = test system: Rattus norvegicus; assay: Anticonvulsant activity in po dosed albino Sprague-Dawley rat seizure model assessed as protection against hind limb extension by MES test; type: functional; conditions: Hindlimb
How it was run: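 MES seizure protection was tested in Sprague Dawley rats dosed orally, through the NINDS ASP. The ED50 is expressed in mg/kg.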

[7] = test system: Rattus norvegicus; assay: Anticonvulsant activity against subcutaneous metrazole-induced seizures in albino Sprague-Dawley rat at 300 mg/kg, ip after 0.5 hrs; type: functional, organism-based; design: dose 300 mg/kg
[8] = test system: Mus musculus; assay: Anticonvulsant activity against subcutaneous metrazole-induced seizures in albino CF1 mouse at 300 mg/kg, ip after 0.5 hrs; type: functional, organism-based; design: dose 300 mg/kg; how it was run: as §1
[9] = test system: Rattus norvegicus; assay: Protective index, ratio of TD50 for po dosed albino Sprague-Dawley rat to ED50 for po dosed albino Sprague-Dawley rat; type: functional
How it was run: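 Protective index was calculated as TD50/ED50 for the same species and route: mouse ip (rotorod TD50, MES ED50) and rat po.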

Compound | TD50 [1] | TD50 [2] | Activity [3] | Activity [4] | ED50 [5] | ED50 [6] | Activity [7] | Activity [8] | PI [9]
COC[C@H](NC(C)=O)C(=O)NCc1ccc(I)cc1 | > 30 mg/kg | > 300 mg/kg | inactive | inactive | 100 mg/kg | > 30 mg/kg | inactive | inactive | 
COC[C@H](NC(C)=O)C(=O)NCc1ccc(C#C[Si](C)(C)C)cc1 | > 30 mg/kg | 100 mg/kg | inactive | inactive | 30 mg/kg | > 30 mg/kg | inactive | inactive | 
C#Cc1ccc(CNC(=O)[C@H](COC)NC(C)=O)cc1 |  | > 300 mg/kg | inactive | inactive | > 300 mg/kg |  | inactive | inactive | 
COC[C@@H](NC(C)=O)C(=O)NCc1ccc(C(C)(C)C)cc1 | > 30 mg/kg | 100 mg/kg | inactive | inactive | 100 mg/kg | > 30 mg/kg | inactive | inactive | 
COC[C@@H](NC(C)=O)C(=O)NCc1ccc([N+](=O)[O-])cc1 |  |  |  |  | 100 mg/kg |  |  |  | 
COC[C@@H](NC(C)=O)C(=O)NCc1ccccc1F | > 30 mg/kg | 100 mg/kg | inactive | inactive | 10 mg/kg | 11 mg/kg | inactive | inactive | >2.7
COC[C@@H](NC(C)=O)C(=O)NCc1ccc(C=O)cc1 |  | > 300 mg/kg | inactive | inactive | > 300 mg/kg |  | inactive | inactive | 
CCc1ccc(CNC(=O)[C@H](COC)NC(C)=O)cc1 | > 30 mg/kg | 100 mg/kg | inactive | inactive | 100 mg/kg | > 30 mg/kg | inactive | inactive | 
COC[C@@H](NC(C)=O)C(=O)NCc1ccc(CN)cc1.Cl |  | > 300 mg/kg | inactive | inactive | > 300 mg/kg |  | inactive | inactive | 
COC[C@@H](NC(C)=O)C(=O)NCc1ccc(C(C)C)cc1 | > 30 mg/kg | 100 mg/kg | inactive | inactive | 10 mg/kg | > 30 mg/kg | inactive | inactive | 
COC[C@@H](NC(C)=O)C(=O)NCc1ccc(C#C[Si](C)(C)C)cc1 |  | 3 mg/kg | inactive | inactive | > 3 mg/kg |  | inactive | inactive | 
COC[C@@H](NC(C)=O)C(=O)NCc1ccc(C(=O)O)cc1 |  | > 300 mg/kg | inactive | inactive | > 300 mg/kg |  | inactive | inactive | 
COC[C@H](NC(C)=O)C(=O)NCc1ccccc1 | > 30 mg/kg | > 300 mg/kg | inactive | inactive |  |  | inactive | inactive | 
C=Cc1ccc(CNC(=O)[C@H](COC)NC(C)=O)cc1 |  | > 300 mg/kg | inactive | inactive | 100 mg/kg |  | inactive | inactive | 
COC[C@@H](NC(C)=O)C(=O)NCc1ccc(CNC(=O)OC(C)(C)C)cc1 |  | > 300 mg/kg | inactive | inactive | > 300 mg/kg |  | inactive | inactive | 
COC[C@H](NC(C)=O)C(=O)NCc1ccc(C=O)cc1 |  | > 300 mg/kg | inactive | inactive | > 300 mg/kg |  | inactive | inactive | 
COC[C@@H](NC(C)=O)C(=O)NCc1ccc(C#CC(C)(C)C)cc1 |  | 30 mg/kg | inactive | inactive | > 300 mg/kg |  | inactive | inactive | 
COC[C@@H](NC(C)=O)C(=O)NCc1ccc(NC(=O)C(F)(F)F)cc1 | > 30 mg/kg | 100 mg/kg | inactive | inactive | > 300 mg/kg | > 30 mg/kg | inactive | inactive | 

Compound | TD50 [1] | TD50 [2] | Activity [3] | Activity [4] | ED50 [5] | ED50 [6] | Activity [7] | Activity [8] | PI [9]
C#Cc1ccc(CNC(=O)[C@@H](COC)NC(C)=O)cc1 | > 250 mg/kg |  | inactive | inactive | 3 mg/kg | 3.4 mg/kg | inactive | inactive | >74
CCC1(c2ccccc2)C(=O)NC(=O)NC1=O |  |  | inactive | inactive |  |  | inactive | inactive | 
COC[C@H](NC(C)=O)C(=O)NCc1ccc(N=[N+]=[N-])cc1 | > 30 mg/kg | > 300 mg/kg | inactive | inactive | 100 mg/kg |  | inactive | inactive | 
COC[C@@H](NC(C)=O)C(=O)NCc1ccc(Cl)cc1Cl |  |  |  |  | 30 mg/kg |  |  |  | 
COC[C@@H](NC(C)=O)C(=O)NCc1ccc(C(F)(F)F)cc1 | > 280 mg/kg | 100 mg/kg | inactive | inactive | 10 mg/kg | 4.9 mg/kg | inactive | inactive | >57
COC[C@@H](NC(C)=O)C(=O)NCc1ccc(N)cc1 |  | > 300 mg/kg | inactive | inactive | > 300 mg/kg |  | inactive | inactive | 
COC[C@@H](NC(C)=O)C(=O)NCc1ccc(N=C=S)cc1 |  |  |  |  | 24 mg/kg |  |  |  | 
COC[C@@H](NC(C)=O)C(=O)NCc1ccc(S(N)(=O)=O)cc1 |  | > 300 mg/kg | inactive | inactive | > 300 mg/kg |  | inactive | inactive | 
COC[C@@H](NC(C)=O)C(=O)NCc1ccc(C(=O)OC)cc1 |  | > 300 mg/kg | inactive | inactive | 100 mg/kg |  | inactive | inactive | 
COC[C@@H](NC(C)=O)C(=O)NCc1ccc(OC)cc1 | > 500 mg/kg | 100 mg/kg | inactive | inactive | 30 mg/kg | 28 mg/kg | inactive | inactive | >18
COC[C@H](NC(C)=O)C(=O)NCc1ccc(C#N)cc1 | > 30 mg/kg | > 300 mg/kg | inactive | inactive | 100 mg/kg | > 30 mg/kg | inactive | inactive | 
COC[C@@H](NC(C)=O)C(=O)NCc1ccc(-c2ccccc2)cc1 | 49 mg/kg | 11 mg/kg | inactive | inactive | 8 mg/kg | 2 mg/kg | inactive | inactive | >25
COC[C@@H](NC(C)=O)C(=O)NCc1ccc(CCCO)cc1 |  | > 300 mg/kg | inactive | inactive | > 300 mg/kg |  | inactive | inactive | 
COC[C@@H](NC(C)=O)C(=O)NCc1ccccc1OC(F)(F)F | > 500 mg/kg | 100 mg/kg | inactive | inactive | 30 mg/kg | 23 mg/kg | inactive | inactive | >22
CC#Cc1ccc(CNC(=O)[C@@H](COC)NC(C)=O)cc1 |  | 30 mg/kg | inactive | inactive | 10 mg/kg |  | inactive | inactive | 
CCc1ccc(CNC(=O)[C@@H](COC)NC(C)=O)cc1 | > 250 mg/kg | 30 mg/kg | inactive | inactive | 10 mg/kg | 18 mg/kg | inactive | inactive | >14
COC[C@@H](NC(C)=O)C(=O)NCc1cccc(OC(F)(F)F)c1 |  | 30 mg/kg | inactive | inactive | 10 mg/kg |  | inactive | inactive | 
